Laboratory results published in ChEMBL document CHEMBL1212784, “Structure-microbicidal activity relationship of synthetic fragments derived from the antibacterial alpha-helix of human lactoferrin” (2010).
Converted amounts (≈) assume the structure as drawn. Positions of bridges follow the written chain, without caps; N, C: chain ends. Residues, ends and D or L forms follow the SMILES beside them.

Experiments:
[1] = system: Staphylococcus epidermidis; assay: Antimicrobial activity against Staphylococcus epidermidis CCUG 18000A using in brain heart infusion medium(dil) after 2 hrs at 25 ug/ml; type: functional
Outline: (§1)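 Single-concentration screen: log-phase organisms (~2 × 10^5 cells/ml) incubated 2 h at 37°C in diluted BHI (1/100 of 3.4%, pH 6.7 to 6.9) with 25 μg/ml peptide (10 μg/ml for E. coli O6 and C. albicans); viable counts on blood agar; scored as ≥99% killed or not; duplicates.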

[2] = Antimicrobial activity against Escherichia coli O6 K5 after 20 hrs incubation in bactopeptone; type: functional; details: K5, 20 h
Outline: (§2)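 Microplate killing assay in 1% Bactopeptone (pH 7.0). Log-phase organisms (BHI overnight, 2 h subculture, 37°C, washed), final ~2 × 10^5 cells/ml, with twofold peptide dilutions, 37°C humid chamber 2 h (or 20 h where stated). 5 μl drops plated on blood agar overnight; MMC99 = lowest concentration giving ≥99% inoculum reduction; duplicates.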

Klebsiella pneumoniae = assay: Antimicrobial activity against Klebsiella pneumoniae CCUG 9997 using in brain heart infusion medium(dil) after 2 hrs at 25 ug/ml; type: functional; outline: as §1
Enterococcus faecalis = assay: Antimicrobial activity against Enterococcus faecalis ATCC 19433 using in brain heart infusion medium(dil) after 2 hrs at 25 ug/ml; type: functional; outline: as §1
Staphylococcus aureus [3] = assay: Antimicrobial activity against Staphylococcus aureus 1800 (CCUG 1800) after 2 hrs incubation in bactopeptone; type: functional; outline: as §2
Pseudomonas aeruginosa = assay: Antimicrobial activity against Pseudomonas aeruginosa CCUG 551 using in brain heart infusion medium(dil) after 2 hrs at 25 ug/ml; type: functional; outline: as §1
Staphylococcus aureus [4] = assay: Antimicrobial activity against Staphylococcus aureus 1800 (CCUG 1800) using in brain heart infusion medium(dil) after 2 hrs at 25 ug/ml; type: functional; outline: as §1
Candida albicans [5] = assay: Antimicrobial activity against Candida albicans ATCC […] after 20 hrs incubation in bactopeptone; type: functional; details: ATCC 64549, 20 h; outline: as §2
Staphylococcus aureus [6] = assay: Antimicrobial activity against Staphylococcus aureus 1800 (CCUG 1800) after 20 hrs incubation in bactopeptone; type: functional; outline: as §2
[7] = Antimicrobial activity against Escherichia coli O6 K5 after 2 hrs incubation in bactopeptone; type: functional; details: K5, 2 h; outline: as §2
Candida albicans [8] = assay: Antimicrobial activity against Candida albicans ATCC […] using in brain heart infusion medium(dil) after 2 hrs at 10 ug/ml; type: functional, ATCC 64549; outline: as §1
Escherichia coli [9] = assay: Antimicrobial activity against Escherichia coli O6 using in brain heart infusion medium(dil) after 2 hrs at 10 ug/ml; type: functional; outline: as §1
Candida albicans [10] = assay: Antimicrobial activity against Candida albicans ATCC […] after 2 hrs incubation in bactopeptone; type: functional; details: ATCC 64549, 2 h; outline: as §2
Escherichia coli [11] = assay: Antimicrobial activity against Escherichia coli O14 using in brain heart infusion medium(dil) after 2 hrs at 25 ug/ml; type: functional; outline: as §1
[12] = Antimicrobial activity against Escherichia coli O6 K5 incubation in bactopeptone; type: functional; outline: as §2
Staphylococcus aureus [13] = assay: Antimicrobial activity against Staphylococcus aureus 1800 (CCUG 1800) incubation in bactopeptone; type: functional; outline: as §2
Candida albicans [14] = assay: Antimicrobial activity against Candida albicans ATCC […] incubation in bactopeptone; type: functional; details: ATCC 64549; outline: as §2
Candida albicans [15] = assay: Antimicrobial activity against Candida albicans ATCC […] at 65.4 uM within 5 mins; type: functional, ATCC 64549
Outline: (§3)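 Killing kinetics in Bactopeptone with 62.7 μM or 65.4 μM peptide against ~2 × 10^5 cells/ml; samples taken immediately after mixing and at 5, 10, 30, 60 and 120 min, serially diluted and plated for viable counts; percent of inoculum killed; duplicates.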

Staphylococcus aureus [16] = assay: Antimicrobial activity against Staphylococcus aureus 1800 (CCUG 1800) at 62.7 uM within 30 mins; type: functional; details: in the assay text read “65.4 uM” for “62.7 uM”; outline: as §3
Staphylococcus aureus [17] = assay: Antimicrobial activity against Staphylococcus aureus 1800 (CCUG 1800) at 65.4 uM within 10 mins; type: functional; details: in the assay text read “62.7 uM” for “65.4 uM”; outline: as §3
Candida albicans [18] = assay: Antimicrobial activity against Candida albicans ATCC […] at 62.7 uM within 5 mins; type: functional, ATCC 64549; outline: as §3

Compound | MIC99 [2] [µg/mL] | MIC99 (Staphylococcus aureus [3]) [µg/mL] | MIC99 (Candida albicans [5]) [µg/mL] | MIC99 (Staphylococcus aureus [6]) [µg/mL] | MIC99 [7] [µg/mL] | MIC99 (Candida albicans [10]) [µg/mL] | MIC99 [12] [µg/mL] | MIC99 (Staphylococcus aureus [13]) [µg/mL] | MIC99 (Candida albicans [14]) [µg/mL] | Activity [1] | Activity (Klebsiella pneumoniae) | Activity (Enterococcus faecalis) | Activity (Pseudomonas aeruginosa) | Activity (Staphylococcus aureus [4]) | Activity (Candida albicans [8]) | Activity (Escherichia coli [9]) | Activity (Escherichia coli [11]) | also measured
H-QPEATKCFQWQRNMRKVR-OH | – | – | – | – | – | – | – | – | – | <99% | <99% | >=99% | <99% | >=99% | <99% | <99% | <99% | –
H-CFAWQRAMRKVR-OH | – | – | – | – | – | – | 25 | 50 | 25 | – | – | – | – | – | – | – | – | Activity (Staphylococcus aureus [17]): 90%; Activity (Candida albicans [18]): 99%
H-EATKCFQWQRNMRKVR-OH | – | – | – | – | – | – | – | – | – | >=99% | <99% | >=99% | <99% | >=99% | <99% | >=99% | <99% | –

Now from value to compound, other results behind:

MIC99 [2] [µg/mL] | MIC99 (Staphylococcus aureus [3]) [µg/mL] | MIC99 (Candida albicans [5]) [µg/mL] | MIC99 (Staphylococcus aureus [6]) [µg/mL] | MIC99 [7] [µg/mL] | MIC99 (Candida albicans [10]) [µg/mL] | MIC99 [12] [µg/mL] | MIC99 (Staphylococcus aureus [13]) [µg/mL] | MIC99 (Candida albicans [14]) [µg/mL] | Compound | Activity [1] | Activity (Klebsiella pneumoniae) | Activity (Enterococcus faecalis) | Activity (Pseudomonas aeruginosa) | Activity (Staphylococcus aureus [4]) | Activity (Candida albicans [8]) | Activity (Escherichia coli [9]) | Activity (Escherichia coli [11]) | also measured
12 | 25 | 50 | 50 | 25 | 200 | – | – | – | H-KCFQWQRNMRKVR-OH | >=99% | >=99% | >=99% | >=99% | >=99% | >=99% | >=99% | >=99% | –
50 | > 100 | 100 | > 100 | 100 | > 200 | 100 | > 100 | 50 | H-CFQWQRNMRKVR-OH | >=99% | <99% | >=99% | >=99% | >=99% | >=99% | >=99% | >=99% | –
– | – | – | – | – | – | 50 (≈ 16.3 µM) | 50 (≈ 16.3 µM) | 200 (≈ 65.4 µM) | CC[C@H](C)[C@H](NC(=O)[C@@H]1CSSC[C@H](NC(=O)[C@H](CCCCN)NC(=O)[C@@H](NC(=O)[C@H](C)NC(=O)[C@H](CCC(=O)O)NC(C)=O)[C@@H](C)O)C(=O)N[C@@H](Cc2ccccc2)C(=O)N[C@@H](CCC(N)=O)C(=O)N[C@@H](Cc2c[nH]c3ccccc23)C(=O)N[C@@H](CCC(N)=O)C(=O)N[C@@H](CCCNC(=N)N)C(=O)N[C@@H](CC(N)=O)C(=O)N[C@@H](CCSC)C(=O)N[C@@H](CCCNC(=N)N)C(=O)N[C@@H](CCCCN)C(=O)N[C@@H](C(C)C)C(=O)N[C@@H](CCCNC(=N)N)C(=O)NCC(=O)N2CCC[C@H]2C(=O)N2CCC[C@H]2C(=O)N[C@@H](C(C)C)C(=O)N[C@@H](CO)C(=O)N1)C(=O)N[C@@H](CCCCN)C(=O)N[C@@H](CCCNC(=N)N)C(N)=O (Ac-EATKCFQWQRNMRKVRGPPVSCIKR-NH2; disulfide 5-22) | – | – | – | – | – | – | – | – | Activity (Candida albicans [15]): >90%; Activity (Staphylococcus aureus [16]): 80%
25 | 50 | 50 | 100 | 50 | > 200 | – | – | – | H-TKCFQWQRNMRKVR-OH | >=99% | >=99% | >=99% | >=99% | >=99% | >=99% | >=99% | >=99% | –
